Calls of active or inactive are those of the source. The rule behind the calls is not given here.
How the values were obtained:
Cannabinoid receptor 1 = Cannabinoid receptor 1 (Mus musculus, UniProt P47746); assay: Displacement of [3H]CP-55940 from CB1 receptor in mouse brain; format: tissue-based
[1] = target: T1, Fatty-acid amide hydrolase 1 (Mus musculus, UniProt O08914); assay: Inhibition of FAAH-mediated [3H]anandamide hydrolysis in mouse brain; format: tissue-based
T1 sequence (O08914 whole entry): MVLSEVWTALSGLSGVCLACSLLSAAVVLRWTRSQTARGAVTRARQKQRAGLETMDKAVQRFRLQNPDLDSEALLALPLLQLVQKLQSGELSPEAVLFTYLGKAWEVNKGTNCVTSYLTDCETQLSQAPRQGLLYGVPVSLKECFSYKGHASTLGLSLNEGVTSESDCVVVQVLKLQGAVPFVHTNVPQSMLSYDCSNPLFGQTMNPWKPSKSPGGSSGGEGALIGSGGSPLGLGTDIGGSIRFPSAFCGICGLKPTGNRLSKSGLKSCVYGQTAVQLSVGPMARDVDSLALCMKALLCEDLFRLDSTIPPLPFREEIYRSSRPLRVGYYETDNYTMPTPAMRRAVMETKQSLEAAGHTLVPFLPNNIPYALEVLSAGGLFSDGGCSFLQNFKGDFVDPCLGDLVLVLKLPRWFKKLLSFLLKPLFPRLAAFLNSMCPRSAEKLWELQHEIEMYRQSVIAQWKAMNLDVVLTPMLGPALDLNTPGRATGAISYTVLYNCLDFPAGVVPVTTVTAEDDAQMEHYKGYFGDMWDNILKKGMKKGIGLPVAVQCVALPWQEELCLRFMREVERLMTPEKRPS

Monoglyceride lipase = target: T2, Monoglyceride lipase (Mus musculus, UniProt O35678); assay: Inhibition of MAGL-mediated 2-arachidonoylglycerol hydrolysis in mouse brain; format: tissue-based
T2 sequence (O35678 whole entry): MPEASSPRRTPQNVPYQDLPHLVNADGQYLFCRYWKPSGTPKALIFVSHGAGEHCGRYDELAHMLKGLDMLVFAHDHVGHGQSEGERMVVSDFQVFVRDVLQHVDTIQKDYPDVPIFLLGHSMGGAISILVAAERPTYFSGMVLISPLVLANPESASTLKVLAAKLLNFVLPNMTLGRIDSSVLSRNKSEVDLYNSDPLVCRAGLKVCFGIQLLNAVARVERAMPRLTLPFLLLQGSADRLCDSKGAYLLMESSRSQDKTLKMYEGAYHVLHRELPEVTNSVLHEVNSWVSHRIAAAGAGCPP

Mus musculus [2] = assay: Modulation of cataleptic behavior in Swiss-Webster mouse assessed as >10 sec latency along with flattened posture and open eyes at 10 mg/kg, ip by bar test; format: functional, organism-based; design: dose 10 mg/kg
Outline: (§1)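 Mice were given an intraperitoneal dose of 10 or 100 mg/kg and scored for catalepsy by bar test. A cannabinoid response was a latency >10 s, plus a qualitatively flattened posture and remaining motionless with eyes open. n=3 mice per treatment group, mean ± S.D.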

Mus musculus [3] = assay: Decrease in Swiss-Webster mouse brain arachidonic acid level at 100 mg/kg, ip; format: functional, organism-based; design: dose 100 mg/kg
Outline: (§2)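 Mice received single intraperitoneal doses (10 or 100 mg/kg). Brain levels of 2-AG and arachidonic acid were then measured. Values are mean ± S.D., n=3 mice per treatment group.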

Mus musculus [4] = assay: Increase in Swiss-Webster mouse brain 2-arachidonoylglycerol level at 10 mg/kg, ip; format: functional, organism-based; design: dose 10 mg/kg; outline: as §2
Mus musculus [5] = assay: Modulation of cataleptic behavior in Swiss-Webster mouse assessed as >10 sec latency along with flattened posture at 100 mg/kg, ip by bar test; format: functional, organism-based; design: dose 100 mg/kg; outline: as §1
Mus musculus [6] = assay: Increase in Swiss-Webster mouse brain 2-arachidonoylglycerol level at 100 mg/kg, ip; format: functional, organism-based; design: dose 100 mg/kg; outline: as §2
Mus musculus [7] = assay: Decrease in Swiss-Webster mouse brain arachidonic acid level at 10 mg/kg, ip; format: functional, organism-based; design: dose 10 mg/kg; outline: as §2
[8] = target: Cannabinoid receptor 1 (Mus musculus) (UniProt P47746); assay: Displacement of [3H]CP-55940 from CB1 receptor in mouse brain at 100 nM; format: tissue-based
[9] = target: Cannabinoid receptor 1 (Mus musculus) (UniProt P47746); assay: Displacement of [3H]CP-55940 from mouse CB1 receptor expressed in HEK293 cells up to 100,000 nM; format: cell-based

Sequence of Cannabinoid receptor 1 (P47746 whole entry): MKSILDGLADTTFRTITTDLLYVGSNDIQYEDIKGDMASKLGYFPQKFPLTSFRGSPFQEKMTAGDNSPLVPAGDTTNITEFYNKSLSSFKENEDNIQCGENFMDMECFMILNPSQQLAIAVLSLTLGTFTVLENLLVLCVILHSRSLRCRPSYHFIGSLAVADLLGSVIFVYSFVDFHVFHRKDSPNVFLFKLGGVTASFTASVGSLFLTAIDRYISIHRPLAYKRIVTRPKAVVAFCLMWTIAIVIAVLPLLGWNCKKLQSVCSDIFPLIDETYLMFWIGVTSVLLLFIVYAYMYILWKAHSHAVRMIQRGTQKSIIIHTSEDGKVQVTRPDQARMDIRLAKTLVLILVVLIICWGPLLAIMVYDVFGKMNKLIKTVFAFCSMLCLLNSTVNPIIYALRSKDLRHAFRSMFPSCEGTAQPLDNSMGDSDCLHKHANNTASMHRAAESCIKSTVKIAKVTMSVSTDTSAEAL
Sequence of Cannabinoid receptor 1 (Mus musculus) (P47746 whole entry): as above

Structure (SMILES) | IC50 (Cannabinoid receptor 1) [nM] | IC50 [1] [nM] | IC50 (Monoglyceride lipase) [nM] | Activity (Mus musculus [2]) | Activity (Mus musculus [3]) | Activity (Mus musculus [4]) | Activity (Mus musculus [5]) | Activity (Mus musculus [6]) | Activity (Mus musculus [7]) | Bmax [8] [pmol/mg] | Activity [9]
CCOP(=O)(OCC)Oc1ccc([N+](=O)[O-])cc1 [PARAOXON] | 1200 | 540 | 2300 | – | – | – | – | – | – | – | –
CCCCCCCCCCCCP(=O)(Oc1ccc([N+](=O)[O-])cc1)OC(C)C (stereo not drawn) | 12 | 3 | 0.28 | – | – | – | – | – | – | – | –
CCCCCCCCCCCCS(=O)(=O)F [DODECANESULFONYL FLUORIDE] | – | – | 200 | Active | Active | Active | Active | Active | Active | – | –
CCCCCCCCCCCCP(=O)(OCC)Oc1nc(Cl)c(Cl)cc1Cl (stereo not drawn) | 14 | 42 | 0.14 | inactive | inactive | inactive | inactive | inactive | inactive | – | –
CCCCCCCCCSP1(=O)OCc2ccccc2O1 (stereo not drawn) | – | 0.15 | 0.31 | – | – | – | – | – | – | – | –
CCCCCCCCS(=O)(=O)F | – | 1.9 | 140 | Active | Active | Active | Active | Active | Active | – | –
CCOP(=O)(OCC)Oc1nc(Cl)c(Cl)cc1Cl | – | – | – | – | – | – | – | – | – | 0.17 | inactive
CCCCCCCCCCCCP(=O)(OCC)Oc1ccc(C#N)cc1 (stereo not drawn) | 4 | 12 | 0.07 | Active | Active | Active | Active | Active | Active | – | –
